Measurements reported in ChEMBL document CHEMBL3822452, “Polyphenolic compounds with anti-tumour potential from Corchorus olitorius (L.) Tiliaceae, a Nigerian leaf vegetable” (2016).
Active and inactive are the calls of the source. The rule behind the calls is not given here.

Columns and labels:
HeLa [1] = assay: Cytotoxicity against human HeLa cells assessed as cell viability at 800 uM after 48 hrs by alamar blue assay relative to control; type: functional; settings: read-out: Activity
In short: (§1)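 HeLa cells in MEM with 10% FBS, 1% NEAA, 2 mM glutamine and 1% antibiotic-antimycotic were seeded at 1 x 10^5 cells/ml and grown 24 h at 37°C, 5% CO2. They were exposed 48 h to compound serially diluted in growth medium, in duplicate wells. Alamar Blue was added for 3 h, then 30 min at room temperature, and fluorescence read at ex 544/em 590 nm. Values are % of DMSO-only control, means ± SEM, with ANOVA and Dunnett's test.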

HeLa [2] = assay: Cytotoxicity against human HeLa cells assessed as cell viability at 1600 uM after 48 hrs by alamar blue assay relative to control; type: functional; settings: read-out: Activity; in short: as §1
NCI-H460 = assay: Cytotoxicity against human H460 cells assessed as reduction in cell viability after 48 hrs by alamar blue assay; type: functional, cell-based
PC-3 = assay: Cytotoxicity against human PC3 cells assessed as reduction in cell viability after 48 hrs by alamar blue assay; type: functional, cell-based
HeLa [3] = assay: Cytotoxicity against human HeLa cells assessed as loss of cells after 48 hrs by inverted microscopic analysis; type: functional, cell-based
In short: (§2)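 HeLa cultures were treated 48 h with increasing compound concentrations in growth medium, with controls given growth medium only. Bright-field images were then taken on an inverted microscope at x10 and examined for cell loss and rounding of remaining cells.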

HeLa [4] = assay: Cytotoxicity against human HeLa cells assessed as cell rounding after 48 hrs by inverted microscopic analysis; type: functional, cell-based; in short: as §2

COC(=O)[C@@]1(OC(=O)/C=C/c2ccc(O)c(O)c2)C[C@@H](O)[C@@H](OC(=O)/C=C/c2ccc(O)c(O)c2)[C@H](OC(=O)/C=C/c2ccc(O)c(O)c2)C1
viability at 800 µM (HeLa [1]): 71% | viability at 1600 µM (HeLa [2]): 19.6% | Activity (NCI-H460): inactive | Activity (PC-3): inactive | Activity (HeLa [3]): Dose-dependent effect | Activity (HeLa [4]): Dose-dependent effect

COc1cc(/C=C/C(=O)OC(=O)/C=C/c2ccc(O)c(OC)c2)ccc1O
viability at 800 µM (HeLa [1]): 22.3% | viability at 1600 µM (HeLa [2]): 5.3% | Activity (NCI-H460): inactive | Activity (PC-3): inactive | Activity (HeLa [3]): Dose-dependent effect | Activity (HeLa [4]): Dose-dependent effect
